# Experimental data as given in ChEMBL document CHEMBL4689842, “EUbOPEN Chemogenomics Library wave 1” (2021).
# Test system: HEK-293T
# Assay: Multiplex assay against HEK293T;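 for Population Tubulin-Different-Phenotype (%): share of the cells with healthy nuclei that show this phenotype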
# Format: toxicity, cell-based
# Conditions: human
# In short: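 Phenotypes for tubulin, mitochondrial mass and membrane permeability are expressed as per cents of healthy-nucleus cells. Cells were stained live at seeding with Hoechst33342, BioTracker Green Microtubule Cytoskeleton Dye, MitoTracker Red and Annexin V Alexa Fluor 680, then imaged after compound addition on a CQ1 microscope at 37°C and 5% CO2. Machine-learning gating in CellPathfinder separated Hoechst high-intensity objects from normal cells, divided normal cells by nuclear state (healthy, pyknosed, fragmented) and divided pyknosed cells into mitotic or apoptotic.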
# [1] = 12 h, 1 µM, compound concentration 1 uM, replicate 1
# [2] = 12 h, 1 µM, compound concentration 1 uM, replicate 2
# [3] = 12 h, 10 µM, compound concentration 10 uM, replicate 1
# [4] = 12 h, 10 µM, compound concentration 10 uM, replicate 2
# [5] = 24 h, 1 µM, compound concentration 1 uM, replicate 1
# [6] = 24 h, 1 µM, compound concentration 1 uM, replicate 2
# [7] = 24 h, 10 µM, compound concentration 10 uM, replicate 1
# [8] = 24 h, 10 µM, compound concentration 10 uM, replicate 2
# [9] = 48 h, 1 µM, compound concentration 1 uM, replicate 1
# [10] = 48 h, 1 µM, compound concentration 1 uM, replicate 2
# [11] = 48 h, 10 µM, compound concentration 10 uM, replicate 1
# [12] = 48 h, 10 µM, compound concentration 10 uM, replicate 2
smiles,measurement,setting,value
CNc1nc(NCc2ccc(NS(C)(=O)=O)cc2Cl)cc(-c2ccccn2)n1,Population Apoptotic (%),[1],52%
same,Population Fragmented Nuclei (%),[1],18%
same,Population Healthy Nuclei (%),[1],36%
same,Population Hoechst High Intensity Objects (%),[1],17%
same,Population Membrane Permeable-Phenotype (%),[1],3%
same,Population Mitochondria Different-Phenotype (%),[1],75%
same,Population Mitotic Cells (%),[1],48%
same,Population Normal (%),[1],82%
same,Population Pyknosed Nuclei (%),[1],44%
same,Population Tubulin-Different-Phenotype (%),[1],38%
same,Total Cell Count,[1],203
same,Population Apoptotic (%),[2],14%
same,Population Fragmented Nuclei (%),[2],6%
same,Population Healthy Nuclei (%),[2],43%
same,Population Hoechst High Intensity Objects (%),[2],2%
same,Population Membrane Permeable-Phenotype (%),[2],6%
same,Population Mitochondria Different-Phenotype (%),[2],18%
same,Population Mitotic Cells (%),[2],85%
same,Population Normal (%),[2],97%
same,Population Pyknosed Nuclei (%),[2],50%
same,Population Tubulin-Different-Phenotype (%),[2],23%
same,Total Cell Count,[2],273
same,Population Apoptotic (%),[3],60%
same,Population Fragmented Nuclei (%),[3],9%
same,Population Healthy Nuclei (%),[3],25%
same,Population Hoechst High Intensity Objects (%),[3],14%
same,Population Mitochondria Different-Phenotype (%),[3],95%
same,Population Mitotic Cells (%),[3],39%
same,Population Normal (%),[3],85%
same,Population Pyknosed Nuclei (%),[3],65%
same,Population Tubulin-Different-Phenotype (%),[3],92%
same,Total Cell Count,[3],190
same,Population Apoptotic (%),[4],25%
same,Population Fragmented Nuclei (%),[4],4%
same,Population Healthy Nuclei (%),[4],18%
same,Population Hoechst High Intensity Objects (%),[4],4%
same,Population Membrane Permeable-Phenotype (%),[4],0%
same,Population Mitochondria Different-Phenotype (%),[4],50%
same,Population Mitotic Cells (%),[4],74%
same,Population Normal (%),[4],95%
same,Population Pyknosed Nuclei (%),[4],76%
same,Population Tubulin-Different-Phenotype (%),[4],73%
same,Total Cell Count,[4],189
same,Population Apoptotic (%),[5],55%
same,Population Fragmented Nuclei (%),[5],16%
same,Population Healthy Nuclei (%),[5],52%
same,Population Hoechst High Intensity Objects (%),[5],18%
same,Population Membrane Permeable-Phenotype (%),[5],0%
same,Population Mitochondria Different-Phenotype (%),[5],50%
same,Population Mitotic Cells (%),[5],45%
same,Population Normal (%),[5],81%
same,Population Pyknosed Nuclei (%),[5],31%
same,Population Tubulin-Different-Phenotype (%),[5],25%
same,Total Cell Count,[5],234
same,Population Apoptotic (%),[6],16%
same,Population Fragmented Nuclei (%),[6],4%
same,Population Healthy Nuclei (%),[6],57%
same,Population Hoechst High Intensity Objects (%),[6],5%
same,Population Membrane Permeable-Phenotype (%),[6],7%
same,Population Mitochondria Different-Phenotype (%),[6],14%
same,Population Mitotic Cells (%),[6],83%
same,Population Normal (%),[6],94%
same,Population Pyknosed Nuclei (%),[6],37%
same,Population Tubulin-Different-Phenotype (%),[6],31%
same,Total Cell Count,[6],355
same,Population Apoptotic (%),[7],63%
same,Population Fragmented Nuclei (%),[7],10%
same,Population Healthy Nuclei (%),[7],29%
same,Population Hoechst High Intensity Objects (%),[7],14%
same,Population Membrane Permeable-Phenotype (%),[7],0%
same,Population Mitochondria Different-Phenotype (%),[7],95%
same,Population Mitotic Cells (%),[7],36%
same,Population Normal (%),[7],85%
same,Population Pyknosed Nuclei (%),[7],60%
same,Population Tubulin-Different-Phenotype (%),[7],87%
same,Total Cell Count,[7],193
same,Population Apoptotic (%),[8],34%
same,Population Fragmented Nuclei (%),[8],3%
same,Population Healthy Nuclei (%),[8],25%
same,Population Hoechst High Intensity Objects (%),[8],6%
same,Population Mitochondria Different-Phenotype (%),[8],88%
same,Population Mitotic Cells (%),[8],65%
same,Population Normal (%),[8],93%
same,Population Pyknosed Nuclei (%),[8],71%
same,Population Tubulin-Different-Phenotype (%),[8],95%
same,Total Cell Count,[8],177
same,Population Apoptotic (%),[9],47%
same,Population Fragmented Nuclei (%),[9],15%
same,Population Healthy Nuclei (%),[9],64%
same,Population Hoechst High Intensity Objects (%),[9],8%
same,Population Membrane Permeable-Phenotype (%),[9],2%
same,Population Mitochondria Different-Phenotype (%),[9],24%
same,Population Mitotic Cells (%),[9],52%
same,Population Normal (%),[9],91%
same,Population Pyknosed Nuclei (%),[9],19%
same,Population Tubulin-Different-Phenotype (%),[9],18%
same,Total Cell Count,[9],336
same,Population Apoptotic (%),[10],14%
same,Population Fragmented Nuclei (%),[10],5%
same,Population Healthy Nuclei (%),[10],76%
same,Population Hoechst High Intensity Objects (%),[10],3%
same,Population Membrane Permeable-Phenotype (%),[10],5%
same,Population Mitochondria Different-Phenotype (%),[10],7%
same,Population Mitotic Cells (%),[10],85%
same,Population Normal (%),[10],96%
same,Population Pyknosed Nuclei (%),[10],18%
same,Population Tubulin-Different-Phenotype (%),[10],26%
same,Total Cell Count,[10],601
same,Population Apoptotic (%),[11],74%
same,Population Fragmented Nuclei (%),[11],15%
same,Population Healthy Nuclei (%),[11],29%
same,Population Hoechst High Intensity Objects (%),[11],16%
same,Population Membrane Permeable-Phenotype (%),[11],2%
same,Population Mitochondria Different-Phenotype (%),[11],85%
same,Population Mitotic Cells (%),[11],25%
same,Population Normal (%),[11],83%
same,Population Pyknosed Nuclei (%),[11],54%
same,Population Tubulin-Different-Phenotype (%),[11],93%
same,Total Cell Count,[11],189
same,Population Apoptotic (%),[12],61%
same,Population Fragmented Nuclei (%),[12],5%
same,Population Healthy Nuclei (%),[12],26%
same,Population Hoechst High Intensity Objects (%),[12],5%
same,Population Membrane Permeable-Phenotype (%),[12],7%
same,Population Mitochondria Different-Phenotype (%),[12],76%
same,Population Mitotic Cells (%),[12],38%
same,Population Normal (%),[12],94%
same,Population Pyknosed Nuclei (%),[12],67%
same,Population Tubulin-Different-Phenotype (%),[12],82%
same,Total Cell Count,[12],202
